Reference: ChEMBL document CHEMBL4190409, “New somatostatin-drug conjugates for effective targeting pancreatic cancer” (Bioorg Med Chem, 2018)
Active and inactive are the calls of the source. The rule behind the calls is not given here. Peptide text beside a SMILES is read from it.

Key:
[1] = biological target: T1, Somatostatin receptor type 3 (Homo sapiens, UniProt P32745); assay: Agonist activity at SSTR3 (unknown origin) expressed in HEK293 cells assessed as inhibition of forskolin-induced CRE promoter activity at 10 to 1000 nM by luciferase reporter gene assay; format: functional, cell-based
Method in brief: (§1)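 HEK-293 cells (70,000/well) co-transfected via JetPei with CRE-luciferase reporter, β-galactosidase construct and one SSTR subtype vector (empty pcDNA3.1 control). After 1 day, treated with 10 µM forskolin alone or with peptide. Luminescence read relative to forskolin alone and normalized to β-galactosidase (ONPG). Triplicates, representative of three experiments.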

[2] = biological target: T2, Somatostatin receptor type 1 (Homo sapiens, UniProt P30872); assay: Drug uptake in HEK293 cells co-expressing SSTR1 (unknown origin) and RFP assessed as SSTR1-mediated drug accumulation by measuring mean fluorescence intensity measured after 30 mins by fluorescence microscopic analysis (reference value: 1.1); format: ADME, cell-based; details: hek293, 0.5 h
[3] = biological target: T3, Somatostatin receptor type 4 (Homo sapiens, UniProt P31391); assay: Drug uptake in HEK293 cells co-expressing SSTR4 (unknown origin) and RFP assessed as SSTR4-mediated drug accumulation by measuring mean fluorescence intensity measured after 30 mins by fluorescence microscopic analysis (reference value: 1.1); format: ADME, cell-based; details: hek293, 0.5 h
[4] = biological target: T4, Somatostatin receptor type 2 (Homo sapiens, UniProt P30874); assay: Agonist activity at SSTR2 (unknown origin) expressed in HEK293 cells assessed as inhibition of forskolin-induced CRE promoter activity at 10 to 1000 nM by luciferase reporter gene assay; format: functional, cell-based; method in brief: as §1
[5] = biological target: T4, Somatostatin receptor type 2; assay: Drug uptake in HEK293 cells co-expressing SSTR2 (unknown origin) and RFP assessed as SSTR2-mediated drug accumulation by measuring mean fluorescence intensity measured after 30 mins by fluorescence microscopic analysis (reference value: 1.1); format: ADME, cell-based; details: hek293, 0.5 h
[6] = biological target: T2, Somatostatin receptor type 1; assay: Agonist activity at SSTR1 (unknown origin) expressed in HEK293 cells assessed as inhibition of forskolin-induced CRE promoter activity at 10 to 1000 nM by luciferase reporter gene assay; format: functional, cell-based; method in brief: as §1
[7] = biological target: T1, Somatostatin receptor type 3; assay: Drug uptake in HEK293 cells co-expressing SSTR3 (unknown origin) and RFP assessed as SSTR3-mediated drug accumulation by measuring mean fluorescence intensity measured after 30 mins by fluorescence microscopic analysis (reference value: 1.1); format: ADME, cell-based; details: hek293, 0.5 h
[8] = biological target: T5, Somatostatin receptor type 5 (Homo sapiens, UniProt P35346); assay: Agonist activity at SSTR5 (unknown origin) expressed in HEK293 cells assessed as inhibition of forskolin-induced CRE promoter activity at 10 to 1000 nM by luciferase reporter gene assay; format: functional, cell-based; method in brief: as §1
[9] = biological target: T5, Somatostatin receptor type 5; assay: Drug uptake in HEK293 cells co-expressing SSTR5 (unknown origin) and RFP assessed as SSTR5-mediated drug accumulation by measuring mean fluorescence intensity measured after 30 mins by fluorescence microscopic analysis (reference value: 1.1); format: ADME, cell-based; details: hek293, 0.5 h
[10] = biological target: T4, Somatostatin receptor type 2; assay: Drug uptake in HEK293 cells co-expressing SSTR2 (unknown origin) and RFP assessed as SSTR2-mediated drug accumulation by measuring mean fluorescence intensity at 400 nM measured after 15 mins in presence of SSTR2 agonist octreotide by fluorescence assay; format: cell-based; details: hek293, 0.25 h, 0.4 µM
Method in brief: (§2)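 FITC-peptide at 400 nM then added for 15 min. FITC/RFP fluorescence imaged; mean fluorescence intensity of FITC+ cells quantified (n = 10), representative of three experiments.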

[11] = biological target: T3, Somatostatin receptor type 4; assay: Drug uptake in HEK293 cells co-expressing SSTR4 (unknown origin) and RFP assessed as SSTR4-mediated drug accumulation by measuring mean fluorescence intensity at 400 nM measured after 15 mins in presence of SSTR2 agonist octreotide by fluorescence assay; format: cell-based; details: hek293, 0.25 h, 0.4 µM; method in brief: as §2
[12] = biological target: T3, Somatostatin receptor type 4; assay: Agonist activity at SSTR4 (unknown origin) expressed in HEK293 cells assessed as inhibition of forskolin-induced CRE promoter activity at 10 to 1000 nM by luciferase reporter gene assay; format: functional, cell-based; method in brief: as §1
[13] = test system: PANC-1; assay: Cytotoxicity against human PANC1 cells after 72 hrs by XTT assay; format: functional, cell-based; details: PANC-1, 72 h
Method in brief: (§3)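 Cells seeded at 5-10 x 10^4 cells/mL and preincubated 24 h, then washed and given fresh medium with a concentration series for 48 h or 72 h. XTT added for a further 2-4 h, absorbance read at 480 and 680 nm. % growth inhibition taken against medium+solvent and solvent-free controls. DMSO final <0.05%. Tetraplicates, each experiment run twice.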

[14] = test system: PANC-1; assay: Cytotoxicity against human PANC1 cells after 48 hrs by XTT assay; format: functional, cell-based; details: PANC-1, 48 h; method in brief: as §3
[15] = test system: CAPAN-1; assay: Cytotoxicity against human Capan1 cells after 48 hrs by XTT assay; format: functional, cell-based; details: CAPAN-1, 48 h; method in brief: as §3
[16] = test system: CAPAN-1; assay: Cytotoxicity against human Capan1 cells after 72 hrs by XTT assay; format: functional, cell-based; details: CAPAN-1, 72 h; method in brief: as §3
[17] = Half life in IMDM culture medium by LC-MS analysis; format: physicochemical
Method in brief: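 Conjugate stock (10 µl) added to 1 ml IMDM (DME-based, 20% bovine serum) at 37°C. Aliquots taken at 1, 3, 6, 24, 48, 72 and 96 h, quenched with 2.5 vol ethanol, centrifuged, filtered and analysed by LC-MS. At least three measurements.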

[18] = Drug uptake in tumor of athymic nude mouse xenografted with human PANC1 cells at 120 mg/kg, iv measured after 24 hrs by fluorescent microscopic analysis; format: ADME, organism-based, Neoplasm; details: in vivo
Method in brief: (§4)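 Five-week-old athymic nude mice inoculated subcutaneously in the dorsal left side with Panc-1 cells. When tumours reached 100 mm3, FITC-labelled peptide or peptide–CPT conjugate was given intravenously at 120 mg/kg as a single dose. At 24 h, tumour, spleen, pancreas, kidney and liver were excised and fluorescence was imaged by microscopy with a CCD camera.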

[19] = Drug uptake in kidney of athymic nude mouse xenografted with human PANC1 cells at 120 mg/kg, iv measured after 24 hrs by fluorescent microscopic analysis; format: ADME, organism-based; details: in vivo; method in brief: as §4
[20] = Drug uptake in pancreas of athymic nude mouse xenografted with human PANC1 cells at 120 mg/kg, iv measured after 24 hrs by fluorescent microscopic analysis; format: ADME, organism-based; details: in vivo; method in brief: as §4

T5 sequence (P35346 whole entry): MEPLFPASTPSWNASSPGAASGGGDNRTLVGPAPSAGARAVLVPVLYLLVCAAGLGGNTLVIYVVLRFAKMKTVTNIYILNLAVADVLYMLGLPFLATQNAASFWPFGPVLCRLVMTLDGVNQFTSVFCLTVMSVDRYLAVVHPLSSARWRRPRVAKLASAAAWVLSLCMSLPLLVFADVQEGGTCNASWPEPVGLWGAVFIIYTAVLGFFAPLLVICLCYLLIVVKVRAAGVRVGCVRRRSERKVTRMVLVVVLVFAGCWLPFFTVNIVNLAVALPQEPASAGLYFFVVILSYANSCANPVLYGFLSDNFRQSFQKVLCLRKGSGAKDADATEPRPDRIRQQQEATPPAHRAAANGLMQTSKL
T4 sequence (P30874 whole entry): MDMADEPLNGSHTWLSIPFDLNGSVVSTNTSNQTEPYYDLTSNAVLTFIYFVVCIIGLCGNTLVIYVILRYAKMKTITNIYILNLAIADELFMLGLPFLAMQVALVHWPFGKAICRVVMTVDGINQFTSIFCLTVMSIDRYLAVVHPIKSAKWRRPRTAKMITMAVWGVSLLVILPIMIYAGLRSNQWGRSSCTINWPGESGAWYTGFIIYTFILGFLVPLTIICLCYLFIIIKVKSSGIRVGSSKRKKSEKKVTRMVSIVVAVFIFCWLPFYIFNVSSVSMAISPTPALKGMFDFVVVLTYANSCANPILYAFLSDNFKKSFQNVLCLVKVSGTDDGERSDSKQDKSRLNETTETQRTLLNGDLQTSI
T1 sequence (P32745 whole entry): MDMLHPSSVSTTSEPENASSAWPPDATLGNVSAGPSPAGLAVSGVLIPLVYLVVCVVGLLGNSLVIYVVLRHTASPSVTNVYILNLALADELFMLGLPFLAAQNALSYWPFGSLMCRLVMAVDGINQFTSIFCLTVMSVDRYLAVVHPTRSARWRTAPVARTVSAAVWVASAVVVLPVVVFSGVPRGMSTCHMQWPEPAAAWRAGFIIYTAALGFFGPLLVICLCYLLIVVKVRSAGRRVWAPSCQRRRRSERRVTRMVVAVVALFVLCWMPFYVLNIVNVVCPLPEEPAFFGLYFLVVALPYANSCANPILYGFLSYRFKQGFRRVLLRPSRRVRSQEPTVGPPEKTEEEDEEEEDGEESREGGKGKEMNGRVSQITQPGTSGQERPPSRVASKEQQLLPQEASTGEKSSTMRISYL
T3 sequence (P31391 whole entry): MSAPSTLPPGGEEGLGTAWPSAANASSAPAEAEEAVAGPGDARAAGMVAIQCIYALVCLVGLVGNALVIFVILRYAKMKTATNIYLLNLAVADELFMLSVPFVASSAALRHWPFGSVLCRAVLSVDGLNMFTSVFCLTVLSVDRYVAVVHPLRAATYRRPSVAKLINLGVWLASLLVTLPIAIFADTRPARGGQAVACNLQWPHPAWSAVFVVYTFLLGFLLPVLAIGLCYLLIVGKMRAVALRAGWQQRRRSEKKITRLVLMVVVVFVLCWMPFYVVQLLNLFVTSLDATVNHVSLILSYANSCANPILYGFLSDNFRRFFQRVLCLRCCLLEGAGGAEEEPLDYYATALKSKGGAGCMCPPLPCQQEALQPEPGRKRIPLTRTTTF
T2 sequence (P30872 whole entry): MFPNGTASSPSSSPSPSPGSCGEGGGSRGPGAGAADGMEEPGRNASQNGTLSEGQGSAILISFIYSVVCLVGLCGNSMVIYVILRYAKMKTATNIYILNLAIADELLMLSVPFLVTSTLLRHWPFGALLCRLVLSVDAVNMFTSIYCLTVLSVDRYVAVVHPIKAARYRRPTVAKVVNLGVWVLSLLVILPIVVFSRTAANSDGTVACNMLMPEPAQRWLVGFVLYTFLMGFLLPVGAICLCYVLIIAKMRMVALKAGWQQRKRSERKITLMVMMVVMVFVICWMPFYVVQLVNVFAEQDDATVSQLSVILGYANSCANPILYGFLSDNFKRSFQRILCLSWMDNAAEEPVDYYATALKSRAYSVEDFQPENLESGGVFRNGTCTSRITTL

SMILES | IC50 [13] [µM] | IC50 [14] [µM] | IC50 [15] [µM] | IC50 [16] [µM] | half-life [17] [h] | also measured
C[C@@H](O)[C@@H]1NC(=O)[C@H](CCCCN)NC(=O)[C@H](Cc2c[nH]c3ccccc23)NC(=O)[C@@H](Cc2c[nH]c3ccccc23)NC(=O)[C@H](Cc2ccccc2)NC(=O)[C@@H](NC(=O)[C@@H](Cc2ccccc2)NC(=O)CCCNC(=S)Nc2ccc(-c3c4ccc(=O)cc-4oc4cc(O)ccc34)c(C(=O)O)c2)CSSCCN(CC(N)=O)C(=O)[C@H](Cc2ccccc2)NC1=O | – | – | – | – | – | inhibition [1]: Active; Flu intensity [2]: 0.9; Flu intensity [3]: 32.4; inhibition [4]: Active; Flu intensity [5]: 6.7; inhibition [6]: inactive; Flu intensity [7]: 42.1; inhibition [8]: Active; Flu intensity [9]: 48.8; Flu intensity [10]: 0.9; Flu intensity [11]: 21.1; inhibition [12]: Active
C[C@@H](O)[C@@H]1NC(=O)[C@H](CCCCN)NC(=O)[C@@H](Cc2c[nH]c3ccccc23)NC(=O)[C@H](Cc2ccccc2)NC(=O)[C@@H](NC(=O)[C@H](CCCNC(=N)N)NC(=O)[C@H](N)Cc2ccccc2)CSSCCN(CC(N)=O)C(=O)[C@H](Cc2ccccc2)NC1=O (HELM PEPTIDE1{[dF].R.C.F.[dW].K.T.F.[O=C(CN(CCS[*:3])[*:1])[*:2]].[am]}$PEPTIDE1,PEPTIDE1,3:R3-9:R3$$$V2.0) | > 50 | > 50 | > 50 | > 50 | – | –
COc1ccc(/C=C\c2cc(OC)c(OC)c(OC)c2)cc1OC(=O)NCCCC(=O)N[C@H](Cc1ccccc1)C(=O)N[C@H]1CSSCCN(CC(N)=O)C(=O)[C@H](Cc2ccccc2)NC(=O)[C@H]([C@@H](C)O)NC(=O)[C@H](CCCCN)NC(=O)[C@H](Cc2c[nH]c3ccccc23)NC(=O)[C@@H](Cc2c[nH]c3ccccc23)NC(=O)[C@H](Cc2ccccc2)NC1=O | 1.19 | 2.67 | 2.56 | 2.09 | 18 | –
COc1cc([C@@H]2c3[nH]c4ccccc4c3C[C@H]3COC(=O)N32)cc(OC)c1O | 0.61 | – | 1.57 | 1.23 | – | –
COc1ccc(/C=C\c2cc(OC)c(OC)c(OC)c2)cc1O [COMBRETASTATIN A4] | 0.16 | – | 0.84 | – | – | –
COc1cc(/C=C\c2ccc(ON[C@H](Cc3ccccc3)C(=O)N[C@@H](CCCNC(=N)N)C(=O)N[C@H]3CSSCCN(CC(N)=O)C(=O)[C@H](Cc4ccccc4)NC(=O)[C@H]([C@@H](C)O)NC(=O)[C@H](CCCCN)NC(=O)[C@@H](Cc4c[nH]c5ccccc45)NC(=O)[C@H](Cc4ccccc4)NC3=O)c(OC(=O)NCCCC(C)=O)c2)cc(OC)c1OC | 1.17 | 1.72 | 0.67 | 0.52 | 15 | –
COc1cc(C2c3[nH]c4ccccc4c3CC3COC(=O)N32)cc(OC)c1OC(=O)NCCCC(=O)N[C@H](Cc1ccccc1)C(=O)N[C@@H](CCCNC(=N)N)C(=O)N[C@H]1CSSCCN(CC(N)=O)C(=O)[C@H](Cc2ccccc2)NC(=O)[C@H]([C@@H](C)O)NC(=O)[C@H](CCCCN)NC(=O)[C@@H](Cc2c[nH]c3ccccc23)NC(=O)[C@H](Cc2ccccc2)NC1=O (stereo partly drawn) | 0.14 | 0.27 | 1.47 | 1.43 | 3 | –
COc1cc(C2c3[nH]c4ccccc4c3CC3COC(=O)N32)cc(OC)c1OC(=O)NCCCC(=O)N[C@H](Cc1ccccc1)C(=O)N[C@H]1CSSCCN(CC(N)=O)C(=O)[C@H](Cc2ccccc2)NC(=O)[C@H]([C@@H](C)O)NC(=O)[C@H](CCCCN)NC(=O)[C@H](Cc2c[nH]c3ccccc23)NC(=O)[C@@H](Cc2c[nH]c3ccccc23)NC(=O)[C@H](Cc2ccccc2)NC1=O (stereo partly drawn) | 2.13 | 2.98 | 0.25 | 0.09 | 5 | –
C[C@@H](O)[C@@H]1NC(=O)[C@H](CCCCN)NC(=O)[C@@H](Cc2c[nH]c3ccccc23)NC(=O)[C@H](Cc2ccccc2)NC(=O)[C@@H](NC(=O)[C@H](N)Cc2ccccc2)CSSC[C@@H](C(=O)N[C@H](CO)[C@@H](C)O)NC1=O | – | – | – | – | – | inhibition [1]: Active; inhibition [4]: Active
CC[C@@]1(O)C(=O)OCc2c1cc1n(c2=O)Cc2cc3ccccc3nc2-1 [CAMPTOTHECIN] | 0.09 | 0.18 | – | 0.21 | – | –
C[C@@H](O)[C@@H]1NC(=O)[C@H](CCCCN)NC(=O)[C@@H](Cc2c[nH]c3ccccc23)NC(=O)[C@H](Cc2ccccc2)NC(=O)[C@@H](NC(=O)[C@H](CCCNC(=N)N)NC(=O)[C@@H](Cc2ccccc2)NC(=O)CCCNC(=S)Nc2ccc(-c3c4ccc(=O)cc-4oc4cc(O)ccc34)c(C(=O)O)c2)CSSCCN(CC(N)=O)C(=O)[C@H](Cc2ccccc2)NC1=O | – | – | – | – | – | Drug uptake [18]: Active; inhibition [1]: Active; inhibition [4]: Active; Drug uptake [19]: Active; inhibition [6]: inactive; Drug uptake [20]: Not Active; inhibition [8]: Active; inhibition [12]: Active
C[C@@H](O)[C@@H]1NC(=O)[C@H](CCCCN)NC(=O)[C@H](Cc2c[nH]c3ccccc23)NC(=O)[C@@H](Cc2c[nH]c3ccccc23)NC(=O)[C@H](Cc2ccccc2)NC(=O)[C@@H](NC(=O)[C@H](N)Cc2ccccc2)CSSCCN(CC(N)=O)C(=O)[C@H](Cc2ccccc2)NC1=O | > 50 | > 50 | > 50 | > 50 | – | –
